Hits are enriched below; roughly 1.7% of the tested compounds scored in any of these assays.
Cneo AK release: Cryptococcus neoformans cell lysis inducers, primary screen, AK release luminescence, single concentration. AID 651654, 2012. lysis activity, % at 15 µM. C. neoformans lysis, adenylate kinase release luminescence, 4 h; normalised: neutral wells 0, clomiphene wells 100. actives 0.2% (n = 360,000);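 active = mean lysis activity across replicates of at least 80%, whatever share of replicates individually reach that level; inactive = mean lysis activity below 80%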
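Material – Cryptococcus neoformans yeast cells · Quantity – 5 × 10^6 yeast cells/mL · Buffer or medium – YPD medium · Compound – single dose · Timing – 4 h static compound exposure, 37 °C, read 1 h post-reagent · Signal – adenylate kinase release luminescence · Read-out basis – lysis from increased AK signal · Benchmarks – Clomiphene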
Ecoli rRNA inh: reduced GFP signal of wild-type E. coli, primary screen, bacterial rRNA inhibitor project, GFP/RFP fluorescence, OD600, single point; E. coli WT GFP vs humanized-ribosome RFP mutants, 24 h; stronger effect = lower value; DMSO median 0, no signal -100; GFP signal change (wild-type ribosome), % (test concentration not listed); actives 1.6% (n = 350,000);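 active = significant combined selectivity score with lowered wild-type GFP, culture density cut under 30%, mutant RFP and density less affected; inactive = any of these conditions unmet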
CaV13 ICDI inh: Primary screen for inhibitors of IQ motif and Ca2+-dependent inactivation inhibitor domain binding in CACNA1D, Förster resonance energy transfer in living cells, …; inhibition, % at 12.3 µM; actives 0.098% (n = 340,000); HEK cells, CFP/YFP FRET ICDI-IQ, plate reader, 10 min; percent FRET-ratio fall versus neutral wells;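 active = mean replicate inhibition of at least 30% and at least 1% of replicates passing that level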;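 also: 0% = median of the neutral control wells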
F508del corr: F508del CFTR correction, initial screen, CFBE line, single point. CFBE cells, YFP halide quenching; stimulated with forskolin plus potentiator P3; % fluorescence drop versus neutral controls. activity (quench increase), % at 7.58 µM. actives 0.36% (n = 350,000);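 active = mean added fluorescence quench of at least 8% versus neutral control, with both replicates also reaching 8%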;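 also: cells transiently co-express mutant CFTR-F508del with the halide-sensitive YFP; corrector assay measuring rescue of mutant channel to the surface after 24 h compound exposure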
Numbers without * were called inactive; i = inactive; / = not tested or not shown; + = active, no number.

SMILES	Cneo AK release	Ecoli rRNA inh	CaV13 ICDI inh	F508del corr
COc1ccc(-n2cc(-c3ccccc3)c3c(NCCCN4CCOCC4)ncnc32)cc1	/	-56	-5	/
CCc1nc(SCC(=O)c2ccc3c(c2)OCCO3)c2ccccc2n1	4	/	-5	/
N=c1oc2cc(O)ccc2cc1C(=O)Nc1ccc(Br)cc1	-6	-17	+	4
COc1ccc2c3c([nH]c2c1)[C@@H](CO)N(C(=O)CN(C)C)CC31CN(CC2CCCC2)C1	/	4	/	-3
CCN(CC)CCC#CC(O)(c1ccccc1)C1CCCCC1 (stereo not drawn)	/	-11	-6	-1
O=C(Nc1ccc(C(=O)O)cc1)/C(=C\C=C\c1ccccc1)NC(=O)c1ccccc1Br	-3	-16*	-4	1
COc1cccc2c1C(=O)c1c(O)c3c(c(O)c1C2=O)CC(O)(C(=O)CO)CC3OC1CC(N(C)C)C(O)C(C)O1 (stereo not drawn)	/	-56	-23	25*
O=C(Oc1c(-c2ccccc2)c(=O)n2c3c(cccc13)CC2)c1ccccc1	8	-28*	-5	0
N#Cc1cccc(-c2ccc(C3[C@H]4CNC[C@@H]3N4S(=O)(=O)c3cccc(F)c3)cc2)c1 (stereo partly drawn)	/	-5	/	0
Cc1ccc(/C=C/C(=O)O)cc1S(=O)(=O)N1CCCc2ccccc21	0	-11	-15	2
Cc1cc2[nH]c3c(c[n+](C)c4ccccc34)c2cc1C	/	-52	-5	24*
O=C(OCc1ccccc1)c1ccc(NCc2cc(O)ccc2O)cc1	/	-36*	-6	-1
COc1ccc(S(=O)(=O)N2CCOC2CNC(=O)C(=O)NCCc2c[nH]c3ccccc23)cc1C (stereo not drawn)	2	-15*	-9	-2
COc1ccc(CN(C)C[C@@H]2Oc3ccc(NC(=O)C4CC4)cc3C(=O)N([C@@H](C)CO)C[C@H]2C)cc1	92*	5	/	-2
O=C(c1cccs1)N1CCN(c2nnc(-c3ccccc3)c3ccccc23)CC1	/	-28*	-7	4
C[C@H](CO)N1C[C@H](C)[C@H](CN(C)CC2CC2)OCCCC[C@H](C)Oc2ccc(NC(=O)Nc3cccc4ccccc34)cc2C1=O	4	1	/	0
COc1cccc(/C=N/NC(=O)c2ccc(CN3c4cccc5cccc(c45)S3(=O)=O)cc2)c1	2	8	-5	0
COCC#Cc1cnc2c(c1)C(=O)N([C@H](C)CO)C[C@H](C)[C@H](CN(C)C(=O)Nc1ccccc1F)O2	-1	2	/	1
Cc1ccc(S(=O)(=O)N2[C@@H](c3cccc(Cl)c3)C(C(=O)O)=CC[C@H]2c2cccc(C)c2)cc1	0	-23*	-5	-1
O=C(C[C@@H]1CC[C@H]2[C@@H](COC[C@@H](O)CN2Cc2ccc(Cl)cc2)O1)NCc1cccc(F)c1	104*	-15	/	-2
C[C@H](CO)N1C[C@H](C)[C@H](CN(C)S(=O)(=O)c2ccc(F)cc2)Oc2ncc(C#Cc3ccc(F)cc3)cc2C1=O	/	5	/	2
COc1ccc([C@H]2C/C=C\C[C@H](c3ccccc3)NC(=O)CCC(=O)N2)c(OC)c1	/	4	/	/
CCOC(=O)c1ccc(Nc2sc(C(=O)c3cccc([N+](=O)[O-])c3)c(N)c2C#N)cc1	0	-2	-4	12*
Cc1ccc(S(=O)(=O)N[C@H](C(=O)OCC(=O)NC(=O)C2CCCCC2)C(C)C)cc1	0	8	-6	12*
CC(=O)N[C@@H]1CC[C@H](CCNC(=O)C2CCC2)O[C@@H]1CO	1	4	/	1
SMILES	Cneo AK release	Ecoli rRNA inh	CaV13 ICDI inh	F508del corr
COc1ccc(NC(=O)c2ccc(-c3ccc([N+](=O)[O-])cc3)o2)cc1OC	-8	-42*	-5	/
CC(C)C[C@@H]1COc2cccc(N3CCN(Cc4ccccc4F)CC3)c2S(=O)(=O)N1	/	-35*	/	-1
Cc1cc(N(C)C)c(C#N)c(N2CCCCC2)n1	0	/	-4	/
Cc1ccc(C(=O)OCC(=O)Nc2ccc(C(N)=O)cc2)s1	0	8	-5	1
COc1ccc(NS(=O)(=O)c2ccc(Cl)c(NC(=O)c3ccccc3F)c2)cc1	-1	-13*	-5	-5
COC(=O)c1ccc2nc(-c3ccccc3)c(Cc3ccc(C)cc3)n2c1	/	-27*	-5	1
Cc1noc(C)c1NC(=O)Nc1cccc2c1O[C@@H](CN(C)S(=O)(=O)c1cn(C)cn1)[C@@H](C)CN([C@@H](C)CO)C2=O	105*	2	/	2
CCC(CO)Oc1cc(NC(=O)c2ccc(OC)cc2)c2ncn(C(C)C)c2c1 (stereo not drawn)	-4	-20*	-11	1
COc1ccc2c3c(n(C)c2c1)[C@@H](CO)N(Cc1nccs1)CC31CCN(C)CC1	/	3	/	-1
Cc1noc(C)c1S(=O)(=O)Nc1cccc2c1O[C@@H](CN(C)S(=O)(=O)c1cccs1)[C@@H](C)CN([C@H](C)CO)C2=O	-5	2	/	-3
CCCNC(=O)N1CC2(CCN(C(C)=O)CC2)c2c(n(C)c3cc(OC)ccc23)[C@@H]1CO	/	3	/	1
O=C(Nc1nnc(C2=COCCO2)o1)c1ccc(Cl)cc1	/	-55	-3	/
O=C1C(Cl)=C(Nc2ccccc2)C(=O)c2ccccc21	0	8	-15	/
O=C(C(=O)N1CCC(CNS(=O)(=O)c2ccc(F)c(F)c2)CC1)c1cc2ccccc2o1	/	-12*	-10	1
CC(C)(C)[S@](=O)N1Cc2cc(C(=O)NCCN3CCCCC3)nc(-c3cccc(-c4ccc(C#N)cc4)c3)c2[C@@H]1CCO	62	-1	/	5
CO[C@@H]1CN(C)C(=O)c2ccc(NC(=O)C3CC3)cc2OC[C@@H](C)N(Cc2cccc(F)c2)C[C@@H]1C	0	-7	/	-2
O=C(Cc1ccccc1)N[C@H]1C=C[C@@H](CC(=O)N2CCOCC2)O[C@H]1CO	93*	1	/	0
O=C(C[C@@H]1CC[C@@H]2[C@H](COC[C@H](O)CN2Cc2ccc(Oc3ccccc3)cc2)O1)N1CCN(c2ccccc2)CC1	4	i	/	8.9*
Cc1ccc(S(=O)(=O)Nc2ccc3c(c2)C(=O)N([C@H](C)CO)C[C@@H](C)[C@H](CN(C)Cc2ccc(-c4ccccc4)cc2)O3)cc1	-2	0	/	2
C[C@H]1CN([C@@H](C)CO)S(=O)(=O)c2ccc(C3=CCCCC3)cc2O[C@@H]1CN(C)C(=O)Cc1ccncc1	-4	1	/	8.5*
C[C@H]1CCCCO[C@H](CN(C)S(=O)(=O)c2ccc(Cl)cc2)[C@@H](C)CN([C@@H](C)CO)C(=O)c2cc(NS(=O)(=O)c3cccs3)ccc2O1	89*	-3	/	-2
CCCN1[C@@H]2c3ccc(-c4cccnc4)c(=O)n3C[C@@H]2[C@@H](CO)[C@@H]1C(=O)NCCCN1CCOCC1	0	5	/	0

Screening results as filed in PubChem.
